Reference: article PMC7028313 (ACS chemical neuroscience, 2019)

Experiments:
[1] = test system: Aβ42 neurotoxicity in SH-SY5Y cells; experiment: Anti-Aβ42 neurotoxicity assay; assay type: cell-based, human; settings: 0.1 μM pretreatment 1 h then 10 μM Aβ42 72 h
[2] = test system: mitochondrial membrane potential (Δψm) in SH-SY5Y cells; experiment: JC-10 mitochondrial membrane potential assay; assay type: cell-based, human
sEH in SH-SY5Y cells = experiment: Cellular sEH activity in SH-SY5Y cells, [3H]-t-DPPO substrate; assay type: cell-based, human; settings: 10, 100 and 1000 nM for 24 h
GSK-3β = GSK-3β (Homo sapiens, UniProt P49841); experiment: ADP-Glo kinase luminescent assay; assay type: biochemical; settings: 1 μM TPPU, in comparison with p38β
Sequence of GSK-3β (P49841 whole entry): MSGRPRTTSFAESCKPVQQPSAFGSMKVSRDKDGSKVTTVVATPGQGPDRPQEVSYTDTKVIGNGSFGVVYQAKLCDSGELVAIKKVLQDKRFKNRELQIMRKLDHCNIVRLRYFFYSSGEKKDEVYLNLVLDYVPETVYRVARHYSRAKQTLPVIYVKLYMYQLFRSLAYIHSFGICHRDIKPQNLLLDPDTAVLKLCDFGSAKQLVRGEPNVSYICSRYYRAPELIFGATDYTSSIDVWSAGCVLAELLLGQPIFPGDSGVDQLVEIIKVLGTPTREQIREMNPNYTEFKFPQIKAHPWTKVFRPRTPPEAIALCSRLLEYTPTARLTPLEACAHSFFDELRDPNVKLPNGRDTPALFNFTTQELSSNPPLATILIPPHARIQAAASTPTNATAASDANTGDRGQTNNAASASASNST

CK1α1 = experiment: ADP-Glo kinase luminescent assay; assay type: biochemical, human; settings: 1 μM TPPU, in comparison with p38β
Outline: (§1)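 Test compound at 1 μM, or 0.2% PEG 400 vehicle. Incubated 1 h at room temperature, then ADP-Glo luminescence read. Staurosporine 1 μM served as reference. Activity expressed relative to vehicle. Duplicates, six independent experiments.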

[3] = test system: NF-κB (p50, p52, p65, RelB, c-Rel) in SH-SY5Y cells; experiment: Nuclear NF-κB DNA-binding ELISA; assay type: cell-based, human
AMPKA2 = experiment: ADP-Glo kinase luminescent assay; assay type: biochemical, human; settings: 1 μM TPPU, in comparison with p38β
Outline: as §1

SH-SY5Y cells [4] = experiment: Neuronal morphology analysis under Aβ42; assay type: cell-based, human; settings: 100 nM pretreatment then 10 μM Aβ42, 72 h
p38β kinase = p38β kinase (Homo sapiens, UniProt Q15759); experiment: ADP-Glo kinase luminescent assay; assay type: biochemical; settings: 1 μM TPPU, relative to vehicle control
Sequence of p38β kinase (Q15759 whole entry): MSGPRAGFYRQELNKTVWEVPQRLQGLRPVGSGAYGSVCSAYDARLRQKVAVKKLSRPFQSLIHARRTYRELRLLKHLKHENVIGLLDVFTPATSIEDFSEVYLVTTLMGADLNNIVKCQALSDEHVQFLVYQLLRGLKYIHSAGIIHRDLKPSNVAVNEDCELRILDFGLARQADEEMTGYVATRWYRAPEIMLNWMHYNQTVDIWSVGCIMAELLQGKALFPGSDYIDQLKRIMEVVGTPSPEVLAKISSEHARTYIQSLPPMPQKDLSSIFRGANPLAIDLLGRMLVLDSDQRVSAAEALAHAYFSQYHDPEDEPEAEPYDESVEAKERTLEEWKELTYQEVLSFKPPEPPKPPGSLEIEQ

p38δ = experiment: ADP-Glo kinase luminescent assay; assay type: biochemical, human; settings: 1 μM TPPU
Outline: as §1

p38γ kinase = target: T1, p38γ kinase (Homo sapiens, UniProt P53778); experiment: ADP-Glo kinase luminescent assay; assay type: biochemical; settings: 1 μM TPPU, relative to vehicle control
T1 sequence (P53778 1-367): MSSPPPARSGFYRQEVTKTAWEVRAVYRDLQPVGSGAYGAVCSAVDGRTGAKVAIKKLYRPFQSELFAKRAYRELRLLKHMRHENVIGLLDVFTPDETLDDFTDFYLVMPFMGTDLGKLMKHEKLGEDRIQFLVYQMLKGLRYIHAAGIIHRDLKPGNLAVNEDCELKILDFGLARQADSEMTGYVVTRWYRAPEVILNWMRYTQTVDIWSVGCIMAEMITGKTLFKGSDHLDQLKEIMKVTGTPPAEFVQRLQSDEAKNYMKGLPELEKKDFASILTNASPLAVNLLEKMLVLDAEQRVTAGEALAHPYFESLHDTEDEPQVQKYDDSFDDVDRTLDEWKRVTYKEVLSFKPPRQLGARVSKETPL

p38α = experiment: ADP-Glo kinase luminescent assay; assay type: biochemical, human; settings: 1 μM TPPU
Outline: as §1

SH-SY5Y cells [5] = experiment: Cell viability / cytotoxicity MTS assay; assay type: cell-based, human; settings: TPPU alone, 72 h
[6] = test system: Tau pS396 in SH-SY5Y cells; experiment: Anti-tau hyperphosphorylation ELISA; assay type: cell-based, human
p38α/β = settings: read-out: IC50 p38α/β; cited from earlier work
sEH = settings: read-out: IC50 sEH; cited from earlier work

## epoxyeicosatrienoic acids [EETs, reference compound]
[1]
  neuroprotection (cell viability): effective neuroprotection
[2]; 0.1 μM pretreatment, 10 μM Aβ42 72 h
  loss of Δψm induced by Aβ42: attenuated the loss of Δψm

## N#CC(C#N)=NNc1ccc(OC(F)(F)F)cc1 [FCCP, carbonyl cyanide-4-(trifluoromethoxy)phenylhydrazone]
[2]; FCCP 50 μM
  Δψm depolarization (reference ionophore): depolarized Δψm

## CCC(=O)N1CCC(NC(=O)Nc2ccc(OC(F)(F)F)cc2)CC1 [TPPU]
sEH in SH-SY5Y cells
  cellular sEH activities: significantly decreased cellular sEH activities in a dose-dependent manner
GSK-3β
  inhibition of kinase activity: weakly inhibited
CK1α1
  inhibition of kinase activity: weakly inhibited
[3]; 0.05 and 0.1 μM pretreatment 1 h then 5 μM Aβ42 8 h, p < 0.0001
  nuclear translocation of NF-κB subunits: inhibited nuclear translocation of all five subunits
[1]
  neuroprotection (cell viability): effective neuroprotection
AMPKA2
  inhibition of kinase activity: weakly inhibited
SH-SY5Y cells [4]
  neuronal morphology / Aβ42 toxicity: effectively relieved Aβ42 toxicity
p38β kinase
  remaining kinase activity: 36%
p38δ
  inhibitory effect on kinase activity: not significant
p38γ kinase
  remaining kinase activity: 49%
p38α
  inhibitory effect on kinase activity: not significant
SH-SY5Y cells [5]
  tolerable and nontoxic dose: ≤ 1000 nM
[6]; 0.01, 0.1 and 1 μM pretreatment 1 h then 10 μM Aβ42 72 h, p < 0.0001
  Aβ42-induced tau phosphorylation level at pS396: significantly mitigated
[6]; TPPU 0.01 μM versus SB202190 0.05 μM
  alleviation of tau hyperphosphorylation compared with SB202190: stronger alleviative effect

## C[C@@H]1C[C@H]2[C@@H]3CCC4=CC(=O)C=C[C@]4(C)[C@@]3(F)[C@@H](O)C[C@]2(C)[C@@]1(O)C(=O)CO [DEX, dexamethasone, reference compound]
[3]; 0.1 μM DEX pretreatment 1 h then 5 μM Aβ42 8 h
  levels of NF-κB subunits in neuronal nuclei: significantly reduced levels of all five NF-κB subunits

## O=C(NC12CC3CC(CC(C3)C1)C2)N[C@H]1CC[C@H](Oc2ccc(C(=O)O)cc2)CC1 [t-AUCB, trans-4-(4-[3-adamantan-1-yl-ureido]-cyclohexyloxy)-benzoic acid]
sEH
  IC50: […]
